Assay results: PMC5327638 (Theranostics, 2017)

Assays:
[1] = system: MDAMB231 X4 tumor-bearing Balb/c nude mice; test: Biodistribution by radiodetection; assay type: in vivo, mouse; settings: 24 h after i.v. 50 μg (10 MBq), ^111In
Procedure, shortened: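 Tracer was labelled with 111In alone or with 111In plus 165Ho, and 50 μg (10 MBq) was given i.v.; some mice had SPECT at 24 h first. Mice were killed at 24 h, and tissues were excised and weighed; dual-label samples were halved before weighing. Gamma counting used 245 keV for 60 s. cpm were converted to MBq, corrected for decay and counting efficiency. %ID/g = (MBq in tissue/injected dose ×100%)/tissue weight.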

[2] = system: MDAMB231 X4 tumor-bearing Balb/c nude mice; test: In vivo SPECT imaging in tumor-bearing mice; set-up: species or system mouse; settings: i.v., 50 μg, 10 MBq; 24 hrs post-injection; n=5
[3] = molecular target: chemokine receptor 4 (CXCR4), MDAMB231 X4 cells (Homo sapiens, UniProt P61073); test: Fluorescence flow cytometry saturation binding
Procedure, shortened: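 Trypsinised cells (300000 per aliquot) were exposed to tracer at 0–1000 nM in 0.1% BSA/PBS for 1 hr at 4 °C, washed three times and resuspended. Flow cytometry used a 635 nm laser with a […] filter. Mean fluorescence counts gave saturation curves. Triplicates, total n=6.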

chemokine receptor 4 (CXCR4), MDAMB231 X4 cells, sequence (P61073 whole entry): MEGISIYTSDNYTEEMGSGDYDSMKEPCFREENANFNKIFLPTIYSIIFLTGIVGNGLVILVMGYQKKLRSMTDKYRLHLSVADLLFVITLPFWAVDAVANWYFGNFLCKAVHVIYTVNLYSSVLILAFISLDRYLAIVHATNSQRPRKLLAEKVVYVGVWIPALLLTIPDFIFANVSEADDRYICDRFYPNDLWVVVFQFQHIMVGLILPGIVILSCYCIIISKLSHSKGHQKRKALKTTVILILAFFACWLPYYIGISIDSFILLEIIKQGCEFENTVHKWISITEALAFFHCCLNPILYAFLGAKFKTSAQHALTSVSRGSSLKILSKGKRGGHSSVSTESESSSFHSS

Structure (SMILES): CC(=O)N[C@@H](CCCNC(=N)N)C(=O)N[C@@H](CCCNC(=N)N)C(=O)N[C@@H](Cc1ccc2ccccc2c1)C(=O)N[C@H]1CSSC[C@@H](C(=O)N[C@@H](CCCNC(=N)N)C(N)=O)NC(=O)[C@H](CCCNC(N)=O)NC(=O)[C@H](CCCNC(=N)N)NC(=O)[C@H](Cc2ccc(O)cc2)NC(=O)[C@@H]2CCCN2C(=O)[C@@H](CCCCNC(=O)CCCNC(=O)[C@H](CCCCNC(=O)CCCCCN2C(=CC=CC=CC3=[N+](CCCCS(=O)(=O)O)c4ccc(S(=O)(=O)[O-])cc4C3(C)C)C(C)(C)c3cc(S(=O)(=O)O)ccc32)NC(=O)CN(CCN(CC(=O)O)CC(=O)O)CCN(CC(=O)O)CC(=O)O)NC(=O)[C@H](CCCNC(=N)N)NC(=O)[C@H](CCCNC(N)=O)NC(=O)[C@H](Cc2ccc(O)cc2)NC1=O (single isomer, unassigned) [^111In-hybrid-Cy5-Ac-TZ14011, metal not drawn]
- uptake in tumor exceeding uptake in muscle, factor [1]: 6
- uptake on SPECT images [2]: high uptake in the liver and kidneys as well as in the tumor

Structure (SMILES): CC(=O)N[C@@H](CCCNC(=N)N)C(=O)N[C@@H](CCCNC(=N)N)C(=O)N[C@@H](Cc1ccc2ccccc2c1)C(=O)N[C@H]1CSSC[C@@H](C(=O)N[C@@H](CCCNC(=N)N)C(N)=O)NC(=O)[C@H](CCCNC(N)=O)NC(=O)[C@H](CCCNC(=N)N)NC(=O)[C@H](Cc2ccc(O)cc2)NC(=O)[C@@H]2CCCN2C(=O)[C@@H](CCCCNC(=O)CCCNC(=O)[C@H](CCCCNC(=O)CCCCCN2C(=CC=CC=CC3=[N+](CCCCS(=O)(=O)O)c4ccc(S(=O)(=O)[O-])cc4C3(C)C)C(C)(C)c3cc(S(=O)(=O)O)ccc32)NC(=O)CN(CCN(CC(=O)O)CC(=O)O)CCN(CC(=O)O)CC(=O)O)NC(=O)[C@H](CCCNC(=N)N)NC(=O)[C@H](CCCNC(N)=O)NC(=O)[C@H](Cc2ccc(O)cc2)NC1=O (single isomer, unassigned) [^111In(^165Ho)-hybrid-Cy5-Ac-TZ14011, metal not drawn]
- tumor to muscle ratio (T/M), radiodetection ([1]; n=3-5): 4.38 ± 1.51

Structure (SMILES): CC(=O)N[C@@H](CCCNC(=N)N)C(=O)N[C@@H](CCCNC(=N)N)C(=O)N[C@@H](Cc1ccc2ccccc2c1)C(=O)N[C@H]1CSSC[C@@H](C(=O)N[C@@H](CCCNC(=N)N)C(N)=O)NC(=O)[C@H](CCCNC(N)=O)NC(=O)[C@H](CCCNC(=N)N)NC(=O)[C@H](Cc2ccc(O)cc2)NC(=O)[C@@H]2CCCN2C(=O)[C@@H](CCCCNC(=O)CCCNC(=O)[C@H](CCCCNC(=O)CCCCCN2C(=CC=CC=CC3=[N+](CCCCS(=O)(=O)O)c4ccc(S(=O)(=O)[O-])cc4C3(C)C)C(C)(C)c3cc(S(=O)(=O)O)ccc32)NC(=O)CN(CCN(CC(=O)O)CC(=O)O)CCN(CC(=O)O)CC(=O)O)NC(=O)[C@H](CCCNC(=N)N)NC(=O)[C@H](CCCNC(N)=O)NC(=O)[C@H](Cc2ccc(O)cc2)NC1=O (single isomer, unassigned) [hybrid-Cy5-Ac-TZ14011]
- Kd [3]: 245 ± 65 nM
- maximum signal intensity, flow cytometry ([3]; Cy5, saturation binding, n=6): 1100 fluorescence counts
